Laboratory results from ChEMBL document CHEMBL1142963, “Novel sigma receptor ligands: synthesis and biological profile” (J Med Chem, 2007).

Experiments:
[1] = biological target: D(2) dopamine receptor (Rattus norvegicus, UniProt P61169); experiment: Displacement of [3H]spiperone from rat striatum dopamine D2 receptor
Method in brief: (§1)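 Rat brain tissue by target: striatum for D1, D2 and DAT; olfactory tubercle for D3; cortex for muscarinic, 5-HT3, 5-HT2A, α1, α2, H1, NMDA and SERT; guinea pig cortex for 5-HT4. Inhibitors at seven to nine concentrations. After incubation, samples were filtered on glass fibre filters, washed three times with ice-cold buffer and counted by liquid scintillation. Ki values were derived by curve fitting.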

[2] = biological target: D(3) dopamine receptor (Rattus norvegicus, UniProt P19020); experiment: Displacement of [3H]7OH-DPAT from rat olfactory tubercle dopamine D3 receptor; assay type: tissue-based; method in brief: as §1
D(3) dopamine receptor, sequence (P19020 whole entry): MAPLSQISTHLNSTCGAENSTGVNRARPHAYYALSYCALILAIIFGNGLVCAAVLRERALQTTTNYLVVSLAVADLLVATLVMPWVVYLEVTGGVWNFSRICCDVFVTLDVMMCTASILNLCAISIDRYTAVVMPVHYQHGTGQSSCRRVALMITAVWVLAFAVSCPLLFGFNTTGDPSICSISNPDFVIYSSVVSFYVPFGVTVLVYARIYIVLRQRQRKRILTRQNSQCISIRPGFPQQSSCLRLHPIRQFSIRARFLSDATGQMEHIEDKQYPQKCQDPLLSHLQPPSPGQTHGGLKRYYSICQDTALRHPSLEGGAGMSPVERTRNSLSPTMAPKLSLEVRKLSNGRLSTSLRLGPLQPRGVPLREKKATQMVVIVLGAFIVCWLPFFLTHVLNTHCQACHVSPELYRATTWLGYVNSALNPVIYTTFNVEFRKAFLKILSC

[3] = biological target: 5-hydroxytryptamine receptor 2A (Rattus norvegicus, UniProt P14842); experiment: Displacement of [3H]ketanserin from rat cortex 5HT2A receptor; method in brief: as §1
5-hydroxytryptamine receptor 2A, sequence (P14842 whole entry): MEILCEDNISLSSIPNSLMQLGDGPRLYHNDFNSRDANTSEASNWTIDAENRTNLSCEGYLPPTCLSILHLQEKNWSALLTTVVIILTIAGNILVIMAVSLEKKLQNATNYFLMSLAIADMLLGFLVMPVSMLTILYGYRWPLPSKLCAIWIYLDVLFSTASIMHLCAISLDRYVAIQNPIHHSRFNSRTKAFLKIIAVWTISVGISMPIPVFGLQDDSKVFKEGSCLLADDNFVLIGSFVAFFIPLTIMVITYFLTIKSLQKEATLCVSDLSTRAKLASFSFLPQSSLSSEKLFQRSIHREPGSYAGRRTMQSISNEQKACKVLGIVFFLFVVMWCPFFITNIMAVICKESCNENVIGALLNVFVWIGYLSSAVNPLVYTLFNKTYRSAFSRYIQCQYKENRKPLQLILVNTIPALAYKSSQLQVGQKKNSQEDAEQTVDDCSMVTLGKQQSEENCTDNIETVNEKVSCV

[4] = biological target: 5-hydroxytryptamine receptor 4 (Cavia porcellus, UniProt O70528); experiment: Displacement of [3H][…] from guinea pig cortex 5HT4 receptor; method in brief: as §1
5-hydroxytryptamine receptor 4, sequence (O70528 whole entry): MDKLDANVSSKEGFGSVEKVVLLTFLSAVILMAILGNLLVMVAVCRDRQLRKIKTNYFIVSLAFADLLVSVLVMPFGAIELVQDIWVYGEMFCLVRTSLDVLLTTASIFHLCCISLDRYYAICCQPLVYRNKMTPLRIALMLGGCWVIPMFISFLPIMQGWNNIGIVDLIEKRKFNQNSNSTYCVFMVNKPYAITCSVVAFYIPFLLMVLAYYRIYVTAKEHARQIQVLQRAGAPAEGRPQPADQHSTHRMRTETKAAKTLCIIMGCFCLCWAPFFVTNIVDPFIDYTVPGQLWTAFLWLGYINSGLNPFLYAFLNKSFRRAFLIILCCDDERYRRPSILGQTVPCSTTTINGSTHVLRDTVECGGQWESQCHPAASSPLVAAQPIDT

[5] = biological target: 5-hydroxytryptamine receptor 6 (Rattus norvegicus, UniProt P31388); experiment: Displacement of [3H]5HT from rat cloned 5HT6 receptor expressed in HEK293 cells; assay type: cell-based
5-hydroxytryptamine receptor 6, sequence (P31388 whole entry): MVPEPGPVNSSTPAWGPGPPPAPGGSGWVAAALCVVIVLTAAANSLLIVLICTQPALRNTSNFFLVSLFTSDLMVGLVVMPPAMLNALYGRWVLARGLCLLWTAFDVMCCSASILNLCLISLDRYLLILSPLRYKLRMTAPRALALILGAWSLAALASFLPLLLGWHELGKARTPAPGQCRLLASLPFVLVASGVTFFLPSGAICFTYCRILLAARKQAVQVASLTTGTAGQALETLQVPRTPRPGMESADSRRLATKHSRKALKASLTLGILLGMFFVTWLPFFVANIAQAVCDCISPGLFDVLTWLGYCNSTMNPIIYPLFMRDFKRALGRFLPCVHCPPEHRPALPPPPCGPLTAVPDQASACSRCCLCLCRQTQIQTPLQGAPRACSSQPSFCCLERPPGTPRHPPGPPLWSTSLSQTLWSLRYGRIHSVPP
Method in brief: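 Membranes from HEK-293 cells expressing cloned rat 5-HT6 receptor. Inhibitors at seven to nine concentrations. After incubation, samples were filtered on glass fibre filters, washed three times with ice-cold buffer and counted by liquid scintillation. Ki values were derived by curve fitting.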

[6] = biological target: T1, Adrenergic receptor alpha-2 (Rattus norvegicus, UniProt P22086+P19328+P22909); experiment: Displacement of 3H]RX821002 from rat cortex adrenergic alpha-2 receptor; method in brief: as §1
T1 sequence (P22086 whole entry): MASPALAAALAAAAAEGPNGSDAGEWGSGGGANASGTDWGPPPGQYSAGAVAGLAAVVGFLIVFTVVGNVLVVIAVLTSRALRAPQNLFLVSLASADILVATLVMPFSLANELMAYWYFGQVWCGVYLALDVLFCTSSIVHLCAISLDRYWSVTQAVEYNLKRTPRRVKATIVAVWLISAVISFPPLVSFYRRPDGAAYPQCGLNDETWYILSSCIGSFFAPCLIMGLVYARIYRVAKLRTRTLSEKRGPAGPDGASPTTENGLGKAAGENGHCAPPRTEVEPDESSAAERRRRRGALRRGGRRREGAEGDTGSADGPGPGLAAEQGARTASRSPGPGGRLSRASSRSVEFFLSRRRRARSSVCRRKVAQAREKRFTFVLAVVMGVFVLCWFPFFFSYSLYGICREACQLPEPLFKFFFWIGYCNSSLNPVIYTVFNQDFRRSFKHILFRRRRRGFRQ
T1 sequence (P19328 whole entry): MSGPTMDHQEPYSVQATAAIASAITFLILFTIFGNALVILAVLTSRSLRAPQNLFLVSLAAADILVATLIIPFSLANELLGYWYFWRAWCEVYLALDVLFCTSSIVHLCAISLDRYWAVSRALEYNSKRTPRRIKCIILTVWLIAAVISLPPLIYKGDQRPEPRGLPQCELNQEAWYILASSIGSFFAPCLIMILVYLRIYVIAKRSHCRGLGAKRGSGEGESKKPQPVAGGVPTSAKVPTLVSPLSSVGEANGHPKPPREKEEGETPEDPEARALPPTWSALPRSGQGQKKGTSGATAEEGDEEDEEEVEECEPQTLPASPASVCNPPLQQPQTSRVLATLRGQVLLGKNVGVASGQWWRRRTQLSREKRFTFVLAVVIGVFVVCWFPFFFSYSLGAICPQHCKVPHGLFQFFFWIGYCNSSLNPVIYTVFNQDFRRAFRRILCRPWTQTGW
T1 sequence (P22909 whole entry): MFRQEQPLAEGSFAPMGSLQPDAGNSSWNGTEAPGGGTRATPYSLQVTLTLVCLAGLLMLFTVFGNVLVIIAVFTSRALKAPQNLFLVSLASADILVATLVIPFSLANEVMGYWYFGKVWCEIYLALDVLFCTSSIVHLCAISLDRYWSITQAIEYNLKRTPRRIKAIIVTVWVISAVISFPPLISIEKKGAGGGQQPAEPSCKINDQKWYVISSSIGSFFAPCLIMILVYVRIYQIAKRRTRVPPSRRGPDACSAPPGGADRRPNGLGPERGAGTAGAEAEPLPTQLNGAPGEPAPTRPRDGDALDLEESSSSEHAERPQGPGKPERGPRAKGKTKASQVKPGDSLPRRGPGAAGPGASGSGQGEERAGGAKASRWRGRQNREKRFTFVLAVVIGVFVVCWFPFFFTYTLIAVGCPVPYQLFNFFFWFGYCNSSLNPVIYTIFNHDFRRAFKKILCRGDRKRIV

[7] = biological target: Glutamate NMDA receptor; experiment: Displacement of [3H]CGP-39653 from rat cortex NMDA receptor; method in brief: as §1
[8] = biological target: Histamine H1 receptor (Rattus norvegicus, UniProt P31390); experiment: Displacement of [3H]pyrilamine from rat cortex histamine H1 receptor; method in brief: as §1
Histamine H1 receptor, sequence (P31390 whole entry): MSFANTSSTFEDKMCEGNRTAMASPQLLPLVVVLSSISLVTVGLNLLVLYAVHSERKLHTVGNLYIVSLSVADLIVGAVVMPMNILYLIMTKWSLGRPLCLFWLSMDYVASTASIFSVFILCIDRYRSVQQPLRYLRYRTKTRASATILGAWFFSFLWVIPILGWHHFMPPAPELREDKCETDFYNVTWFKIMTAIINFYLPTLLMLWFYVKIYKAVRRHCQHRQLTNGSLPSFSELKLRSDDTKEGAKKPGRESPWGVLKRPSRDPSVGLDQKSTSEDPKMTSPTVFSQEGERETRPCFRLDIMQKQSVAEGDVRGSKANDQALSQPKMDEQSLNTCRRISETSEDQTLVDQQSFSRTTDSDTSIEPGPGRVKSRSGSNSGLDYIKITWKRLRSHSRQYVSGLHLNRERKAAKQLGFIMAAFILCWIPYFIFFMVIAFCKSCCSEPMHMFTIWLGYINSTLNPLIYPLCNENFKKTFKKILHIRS

[9] = biological target: Sodium-dependent serotonin transporter (Rattus norvegicus, UniProt P31652); experiment: Displacement of [3H]citalopram from rat cortex SERT; method in brief: as §1
Sodium-dependent serotonin transporter, sequence (P31652 whole entry): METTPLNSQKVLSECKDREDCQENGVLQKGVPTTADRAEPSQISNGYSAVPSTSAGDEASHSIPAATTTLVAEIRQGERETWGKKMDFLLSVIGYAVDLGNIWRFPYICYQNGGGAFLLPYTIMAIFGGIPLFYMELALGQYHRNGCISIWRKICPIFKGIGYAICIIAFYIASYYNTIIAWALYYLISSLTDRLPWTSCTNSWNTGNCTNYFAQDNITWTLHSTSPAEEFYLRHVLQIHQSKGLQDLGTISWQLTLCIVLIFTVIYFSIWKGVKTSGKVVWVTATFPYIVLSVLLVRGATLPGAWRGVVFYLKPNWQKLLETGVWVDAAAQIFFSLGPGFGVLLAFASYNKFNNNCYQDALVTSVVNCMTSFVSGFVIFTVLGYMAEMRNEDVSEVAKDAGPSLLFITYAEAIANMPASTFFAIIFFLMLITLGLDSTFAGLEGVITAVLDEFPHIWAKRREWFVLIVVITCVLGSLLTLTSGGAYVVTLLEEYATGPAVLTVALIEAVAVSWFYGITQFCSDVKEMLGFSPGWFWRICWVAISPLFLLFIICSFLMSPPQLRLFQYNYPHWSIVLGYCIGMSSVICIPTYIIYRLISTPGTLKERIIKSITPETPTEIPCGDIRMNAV

D(2) dopamine receptor, sequence (P61169 whole entry): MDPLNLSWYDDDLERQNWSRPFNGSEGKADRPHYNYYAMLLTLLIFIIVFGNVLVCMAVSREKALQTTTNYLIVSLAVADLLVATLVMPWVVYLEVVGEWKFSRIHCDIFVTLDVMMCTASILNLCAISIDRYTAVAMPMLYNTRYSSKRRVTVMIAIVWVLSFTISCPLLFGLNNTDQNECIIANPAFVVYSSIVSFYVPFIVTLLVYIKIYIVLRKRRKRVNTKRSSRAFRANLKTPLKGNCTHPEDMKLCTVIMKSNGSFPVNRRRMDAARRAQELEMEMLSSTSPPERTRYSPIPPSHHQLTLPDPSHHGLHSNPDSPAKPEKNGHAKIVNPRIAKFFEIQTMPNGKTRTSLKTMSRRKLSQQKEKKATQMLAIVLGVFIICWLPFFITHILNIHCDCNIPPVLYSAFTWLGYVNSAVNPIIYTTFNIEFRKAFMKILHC

Structure (SMILES): COC(=O)C1(c2ccc(C)cc2)CC1CN1CCC(O)(c2ccccc2)CC1 (centres undefined)
- Ki [1]: 1.28 µM
- Ki [2]: 4.9 µM
- Ki [3]: 3.15 µM
- Ki [4]: > 10 µM
- Ki [5]: > 10 µM
- Ki [6]: 9.414 µM
- Ki [7]: > 10 µM
- Ki [8]: 1.42 µM
- Ki [9]: > 10 µM
